An excerpt weighted towards active compounds, which were near 3.8% of everything screened.
OX1R antag-1 – blocks the human orexin 1 receptor; O43613; CHO/OX1R cells, Fluo-8 calcium fluorescence, orexin A; inhibition, % at 5 µM; 330,000 compounds, 0.43% hits;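 active means inhibition above its plate's threshold, mean inhibition of all tested compounds on the plate plus 3 SD, cut at about 37% in these data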
Target sequence (O43613 whole entry, looked up): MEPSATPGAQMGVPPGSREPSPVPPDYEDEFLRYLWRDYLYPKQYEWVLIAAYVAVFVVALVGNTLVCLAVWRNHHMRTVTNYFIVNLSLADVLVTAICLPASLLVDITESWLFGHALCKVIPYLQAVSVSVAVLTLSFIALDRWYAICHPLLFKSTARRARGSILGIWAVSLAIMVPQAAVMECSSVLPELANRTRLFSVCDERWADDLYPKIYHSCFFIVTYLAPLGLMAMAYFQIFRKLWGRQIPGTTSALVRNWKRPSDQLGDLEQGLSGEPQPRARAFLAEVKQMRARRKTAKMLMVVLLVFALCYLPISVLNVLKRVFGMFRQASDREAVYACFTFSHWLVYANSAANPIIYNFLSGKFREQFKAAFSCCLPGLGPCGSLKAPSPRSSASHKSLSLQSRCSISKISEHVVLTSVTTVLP
MPTP block – inhibitors of mitochondrial permeability transition pore | isolated mouse mitochondria, Ca2+ swelling absorbance, 30 min | inhibition, % at 10 µM | 360,000 compounds, 1.4% hits | AID 602449;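 active means inhibition of 50% or more, scaled per plate between neutral and stimulator controls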
OX1R antag-2 – blocks the human orexin 1 receptor; OX1R-expressing cells, FRET antagonist read-out; inhibition, % at 6.6 µM; 330,000 compounds, 1.8% hits; AID 485270; in the data active means inhibition mostly above about 38%, no sharp cut-off; inactive means mostly below about 40%
GPR7 antagonist – human neuropeptides B/W receptor 1 antagonism | P48145 | GPR7-expressing cells, fluorescence antagonist assay | inhibition, % at 4.4 µM | 290,000 compounds, 1.1% hits; in the data active means inhibition above about 16%, passing the limit was not always enough;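 further: cells stimulated with the agonist NPW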
CHO parental Ca – counter-screen for OX1R antagonists: effect in parental CHO cells; 330,000 compounds, 0.63% hits; inhibition, % at 5.6 µM; parental CHO-K1, ATP-induced calcium, Fluo-8 fluorescence;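 active means inhibition above that plate's mean sample inhibition plus 3 SD, cut at about 26% in these data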
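Material: Parental CHO cells | Reagent: ATP | Compound dosing: Single nominal dose of 5.6 µM per compound | Detection: Intracellular calcium via Fluo-8 no-wash fluorescent dye | Read-out: % inhibition of ATP-induced calcium mobilization | Benchmarks: Low control ATP plus DMSO, high control DMSO only | Replicates: Singlicate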
OX1R HTRF confirm – OX1R (human) antagonism, HTRF confirmed; shares compounds with OX1R antag-2; OX1R-expressing cells, HTRF antagonist assay; inhibition, % at 6.6 µM; 1,800 compounds, 49% hits; AID 492964; in the data active means inhibition above about 55%;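 further: CHO cells expressing OX1R stimulated with orexin A at about EC80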
CHO-K1 HTRF – counter-screen for OX1R antagonists: effect in parental CHO-K1 cells; shares compounds with OX1R antag-2; HTRF counterscreen; inhibition, % at 6.6 µM; 1,800 compounds, 48% hits; in the data active means inhibition above about 17%
Of the large screens only hits and unclear results are named; the others gave an inactive call (follow-up assays come after a bar, where shown).

COc1cccc2c1C(=O)C=C(C)C2=O	OX1R antag-2 124 | OX1R HTRF confirm 72 | CHO-K1 HTRF 92
COc1cc(CCC(=O)OCc2nnc(-c3ccccc3)o2)cc(OC)c1OC	none
COC(=O)C1(S(=O)(=O)c2cccc3nsnc23)CC1	OX1R antag-2 106 | OX1R HTRF confirm inactive | CHO-K1 HTRF 36
O=C(c1ccc2c(c1)C(=O)N(CCCO)C2=O)c1ccc2c(c1)C(=O)N(CCCO)C2=O	OX1R antag-2 149 | OX1R HTRF confirm 56 | CHO-K1 HTRF 67
O=[N+]([O-])c1ccc(Sc2cc[n+]([O-])c3ccccc23)c([N+](=O)[O-])c1	OX1R antag-2 98 | OX1R HTRF confirm 55 | CHO-K1 HTRF 78
CCN1CCN(CC(=O)Nc2ccc(Cl)c(S(=O)(=O)N(C)C)c2)CC1	none
COc1ccc(NC(=O)Cn2c(=O)oc3cc(S(=O)(=O)N4CCCC4)ccc32)cc1	none
CCN1CCN(C2=C(NS(=O)(=O)c3ccc(Br)cc3)C(=O)c3ccccc3C2=O)CC1	OX1R antag-2 95 | OX1R HTRF confirm 70 | CHO-K1 HTRF 88
Cc1ccc(N(CC2CO2)S(=O)(=O)c2ccc([N+](=O)[O-])cc2)cc1 (configuration not stated)	none
Cc1ccc(NC(=O)Cn2c(C)cc(C)c(C#N)c2=O)c(Cl)c1	none
Brc1ccc2nc(-c3ccco3)c(CC3CCCCC3)n2c1	none (no result: OX1R antag-1, OX1R antag-2, GPR7 antagonist, CHO parental Ca)
CCOc1ccc2c(c1)c1nnc(SCC(=O)NC3CC3)nc1n2C	none
CCS(=O)(=O)N1CCN(S(=O)(=O)c2ccc3c(c2)OCCO3)CC1	none
c1ccc(CCn2c(SCc3ccccc3)nnc2-c2ccncc2)cc1	OX1R antag-2 101 | OX1R HTRF confirm inactive | CHO-K1 HTRF inactive
Cc1cccc(CN2CCc3c([nH]c4ccccc34)C2)c1	none
O=c1c[n+]([O-])c2ccccc2n1OCc1c(F)cccc1F	OX1R antag-2 81 | OX1R HTRF confirm inactive | CHO-K1 HTRF 53
Cc1ccnc(NC(=O)Nc2ccc(Br)cc2Cl)c1	none
NC(=O)C1CCN(C2=C(NS(=O)(=O)c3ccccc3)C(=O)c3ccccc3C2=O)CC1	OX1R antag-2 129 | OX1R HTRF confirm 59 | CHO-K1 HTRF 76
Cc1nonc1C(=O)N/N=C/c1ccc([N+](=O)[O-])o1	OX1R antag-2 144 | OX1R HTRF confirm inactive | CHO-K1 HTRF 81
O=C(O)c1ccc(N/N=C/c2ccc(-c3cccc(Cl)c3)o2)cc1	none
CCNC(=O)C(=O)Nc1ccc2c(c1)N(S(=O)(=O)c1cccs1)CCC2	none (no result: GPR7 antagonist)
COc1cc(OC)c2cc(C(=O)N/N=C/c3cccc(OC)c3O)[nH]c2c1	OX1R antag-2 77 | OX1R HTRF confirm 72 | CHO-K1 HTRF inactive
CC1=C(C(=O)N(C(C)C)C(C)C)CC(CC(=O)NC2CC2)C(=O)N1CCC1=CCCCC1 (configuration not stated)	none (no result: OX1R antag-1, OX1R antag-2, GPR7 antagonist, CHO parental Ca)
O=[N+]([O-])c1cccc(Nc2c([N+](=O)[O-])ccc3nonc23)c1	none
COc1ccc(/C=C/C(=O)c2cc3c(cc2N)OCO3)cc1	none
COc1ccc2nc(C3CCCCC3)c3c(c2c1)CCC3	none (no result: GPR7 antagonist)
CN(C)/C=C1/Oc2c(ccc3ccccc23)C1=O	OX1R antag-2 88 | OX1R HTRF confirm 85 | CHO-K1 HTRF inactive
Cc1noc(C)c1NC(=O)N(C)C[C@H]1Oc2ccc(NC(=O)c3ccncc3)cc2C(=O)N([C@H](C)CO)C[C@@H]1C	none (no result: GPR7 antagonist)
O=C1C(Cl)=C(N2CCC(C(=O)O)CC2)C(=O)c2ccccc21	OX1R antag-2 101 | OX1R HTRF confirm inactive | CHO-K1 HTRF 64
O=S(=O)(NCCc1csc(-c2ccccc2)n1)c1ccc2c(c1)OCCO2	OX1R antag-2 83 | OX1R HTRF confirm 64 | CHO-K1 HTRF inactive
O=C(NC(=S)Nc1cccc2cccnc12)c1cccs1	OX1R antag-2 95 | OX1R HTRF confirm 93 | CHO-K1 HTRF inactive
COc1ccc(C(=O)c2oc3ccccc3c2N)cc1	none
O=c1[nH]c2cc([N+](=O)[O-])cc(Cl)c2c2ccccc12	none (no result: OX1R antag-1, OX1R antag-2, GPR7 antagonist, CHO parental Ca)
COCCCNC(=O)c1c(N)n(-c2ccc3c(c2)OCO3)c2nc3ccccc3nc12	OX1R antag-2 104 | OX1R HTRF confirm inactive | CHO-K1 HTRF inactive
CCOC(=O)c1c(C)oc2c1c(C(c1cccnc1)N1CCCCC1)c(O)c1ccccc12 (configuration not stated)	OX1R antag-2 95 | OX1R HTRF confirm inactive | CHO-K1 HTRF inactive
O=C(N/N=C/c1ccc([N+](=O)[O-])o1)C1CC1	OX1R antag-2 127 | OX1R HTRF confirm 58 | CHO-K1 HTRF 75
Cc1ccc(CNC(=O)c2ccc3c(=O)[nH]c4c(C(=O)NCC5CCCO5)sc(=S)n4c3c2)cc1 (configuration not stated)	none
COc1ccc(OCC(=O)NNC(=S)NC(=O)c2ccc([N+](=O)[O-])cc2)cc1	none
O=C(CCS(=O)(=O)c1cccc2nonc12)N1CCN(c2ccc(F)cc2)CC1	OX1R antag-2 97 | OX1R HTRF confirm inactive | CHO-K1 HTRF 24
O=C1C(NS(=O)(=O)c2cccs2)=C(N2CCOCC2)C(=O)c2ccccc21	OX1R antag-2 86 | OX1R HTRF confirm 95 | CHO-K1 HTRF 63
COC(=O)c1ccccc1COn1c(=O)c[n+]([O-])c2ccccc21	OX1R antag-2 85 | OX1R HTRF confirm inactive | CHO-K1 HTRF 29
O=S1(=O)CC(N2CCCCC2)CN1CCc1ccccc1 (configuration not stated)	none (no result: OX1R antag-1, OX1R antag-2, GPR7 antagonist, CHO parental Ca)
O=c1c[n+]([O-])c2ccccc2n1OCc1ccccn1	OX1R antag-2 129 | OX1R HTRF confirm inactive | CHO-K1 HTRF 55
O=C1C(NS(=O)(=O)c2ccc(Cl)cc2)=C(N2CCCCC2)C(=O)c2ccccc21	OX1R antag-2 111 | OX1R HTRF confirm inactive | CHO-K1 HTRF 41
CCOc1ccc(NC2OCC(O)C(O)C2O)c([N+](=O)[O-])c1 (configuration not stated)	OX1R antag-2 82 | OX1R HTRF confirm inactive | CHO-K1 HTRF 31
CN1CCN(C2=C(NS(=O)(=O)c3cccs3)C(=O)c3ccccc3C2=O)CC1	OX1R antag-2 132 | OX1R HTRF confirm 62 | CHO-K1 HTRF 99
COCCNc1nc(NCc2ccc(C(C)C)cc2)c2sccc2n1	none (no result: OX1R antag-1, OX1R antag-2, GPR7 antagonist, CHO parental Ca)
O=C1CCN2C=Nc3cccc4ccc1c2c34	OX1R antag-2 92 | OX1R HTRF confirm inactive | CHO-K1 HTRF 19
CN1CCN(C2=C(NS(=O)(=O)c3ccccc3)C(=O)c3ccccc3C2=O)CC1	OX1R antag-2 96 | OX1R HTRF confirm 74 | CHO-K1 HTRF 90
CCOC(=O)C1=NS(=O)(=O)NC(C)=C1	none (no result: GPR7 antagonist)
CC1(C(=O)NC2CCCCCC2)CCN1C(=O)C1(c2ccccc2)CC1 (configuration not stated)	none (no result: OX1R antag-1, OX1R antag-2, GPR7 antagonist, CHO parental Ca)
O=C(CCS(=O)(=O)c1cccc2nonc12)N1CCOCC1	OX1R antag-2 99 | OX1R HTRF confirm inactive | CHO-K1 HTRF 69
N#Cc1cc2[nH]c3ccccc3c2[n+](-c2ccc([N+](=O)[O-])cc2)c1N	OX1R antag-2 124 | OX1R HTRF confirm inactive | CHO-K1 HTRF 38
O=C(Nc1ccncc1)C1CCC(CNS(=O)(=O)c2cccc3nsnc23)CC1 (configuration not stated)	none
